Values after ≈ are worked out from the molar mass of the structure shown.
Key:
Aspergillus niger = assay: Antimycotic activity against Aspergillus niger ATCC 10335 after 48 hrs; details: ATCC 10335, 48 h
Trichophyton rubrum = assay: Antimycotic activity against Trichophyton rubrum ATCC 28188 after 72 hrs; type: functional; details: ATCC 28188, 72 h
Procedure, shortened: (§1)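 Agar dilution MIC on Sabouraud glucose agar; the filamentous fungi were maintained on potato dextrose agar at 27 °C. DMSO stocks were diluted 2-fold and added to the medium: pure compounds 400-3.125 µg/mL, extracts 10-1.25 mg/mL, references 128-1 µg/mL; final DMSO at most 2%. A hemocytometer-counted spore inoculum was loop-applied to the agar surface, and plates were incubated at 29 °C for 72 h. MIC was the lowest concentration with no visible growth; run in triplicate.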

[1] = system: Trichophyton mentagrophytes; assay: Antimycotic activity against Trichophyton mentagrophytes ATCC 28185 after 72 hrs; type: functional; details: ATCC 28185, 72 h
Procedure, shortened: as §1

Candida albicans [2] = assay: Antimycotic activity against Candida albicans ATCC 10231 after 24 hrs; details: ATCC 10231, 24 h
Candida albicans [3] = assay: Antimycotic activity against Candida albicans ATCC 10231 after 48 hrs; type: functional

Row | Compound | MIC (Aspergillus niger) | MIC (Trichophyton rubrum) | MIC [1] | MIC (Candida albicans [2]) | MIC (Candida albicans [3])
1 | Clc1ccc(COC(Cn2ccnc2)c2ccc(Cl)cc2Cl)c(Cl)c1 (stereo not given) [MICONAZOLE] | 8 µg/mL (≈ 19.2 µM) | 4 µg/mL (≈ 9.61 µM) | 4 µg/mL (≈ 9.61 µM) |  | 
2 | C[C@@H]1CO[C@@]2(O[C@H]3C[C@H]4[C@@H]5C[C@H](O[C@@H]6O[C@H](C)[C@@H](O)[C@H](O[C@@H]7OC[C@@H](O)[C@H](O)[C@H]7O)[C@H]6O)[C@H]6C[C@@H](O)CC[C@]6(C)[C@H]5CC[C@]4(C)[C@H]3[C@@H]2C)[C@@H](O)C1 | > 400 µg/mL | 25 µg/mL (≈ 34.4 µM) | 25 µg/mL (≈ 34.4 µM) | > 400 µg/mL | 
3 | C[C@@H]1CC[C@@]2(OC1)O[C@H]1C[C@H]3[C@@H]4C[C@H](O[C@@H]5O[C@H](C)[C@@H](O)[C@H](O[C@@H]6OC[C@@H](O)[C@H](O)[C@H]6O)[C@H]5O)[C@H]5C[C@@H](O)CC[C@]5(C)[C@H]4CC[C@]3(C)[C@H]1[C@@H]2C | 100 µg/mL (≈ 141 µM) | 12.5 µg/mL (≈ 17.6 µM) | 12.5 µg/mL (≈ 17.6 µM) | 200 µg/mL (≈ 281 µM) | 
4 | NYSTATIN |  |  |  |  | 8 µg/mL
5 | C[C@H]1CC[C@@]2(OC1)O[C@H]1C[C@H]3[C@@H]4C[C@H](O[C@@H]5O[C@H](C)[C@@H](O)[C@H](O)[C@H]5O)[C@H]5C[C@@H](O)CC[C@]5(C)[C@H]4CC[C@]3(C)[C@H]1[C@@H]2C | > 400 µg/mL | 50 µg/mL (≈ 86.4 µM) | 25 µg/mL (≈ 43.2 µM) | > 400 µg/mL | 
6 | C[C@H]1CC[C@@]2(OC1)O[C@H]1C[C@H]3[C@@H]4C[C@H](O[C@@H]5O[C@H](C)[C@@H](O)[C@H](O[C@@H]6OC[C@@H](O)[C@H](O)[C@H]6O)[C@H]5O)[C@H]5C[C@@H](O)CC[C@]5(C)[C@H]4CC[C@]3(C)[C@H]1[C@@H]2C | > 400 µg/mL | 25 µg/mL (≈ 35.2 µM) | 25 µg/mL (≈ 35.2 µM) | > 400 µg/mL | 
7 | C[C@@H]1CC[C@@]2(OC1)O[C@H]1C[C@H]3[C@@H]4C[C@H](O[C@@H]5OC[C@@H](O)[C@H](O)[C@H]5O)[C@H]5C[C@@H](O)CC[C@]5(C)[C@H]4CC[C@]3(C)[C@H]1[C@@H]2C | > 400 µg/mL | 100 µg/mL (≈ 177 µM) | 100 µg/mL (≈ 177 µM) | 200 µg/mL (≈ 354 µM) | 
8 | C[C@@H]1CO[C@@]2(O[C@H]3C[C@H]4[C@@H]5C[C@H](O[C@@H]6O[C@H](C)[C@@H](O)[C@H](O[C@@H]7OC[C@@H](O)[C@H](O)[C@H]7O)[C@H]6O)[C@H]6C[C@@H](O)CC[C@]6(C)[C@H]5CC[C@]4(C)[C@H]3[C@@H]2C)[C@H](O)C1 | > 400 µg/mL | 100 µg/mL (≈ 138 µM) | 100 µg/mL (≈ 138 µM) | > 400 µg/mL | 
9 | C[C@H]1CO[C@@]2(O[C@H]3C[C@H]4[C@@H]5C[C@H](O[C@@H]6O[C@H](C)[C@@H](O)[C@H](O[C@@H]7O[C@H](C)[C@@H](O)[C@H](O)[C@@H]7O)[C@H]6O)[C@H]6C[C@@H](O)CC[C@]6(C)[C@H]5CC[C@]4(C)[C@H]3[C@@H]2C)[C@@H](O)C1 | 200 µg/mL (≈ 270 µM) | 200 µg/mL (≈ 270 µM) | 200 µg/mL (≈ 270 µM) | 200 µg/mL (≈ 270 µM) | 
10 | C[C@@H]1CC[C@@]2(OC1)O[C@H]1C[C@H]3[C@@H]4C[C@H](O[C@@H]5O[C@H](C)[C@@H](O)[C@H](O[C@@H]6O[C@H](C)[C@@H](O)[C@H](O)[C@@H]6O)[C@H]5O)[C@H]5C[C@@H](O)CC[C@]5(C)[C@H]4CC[C@]3(C)[C@H]1[C@@H]2C | 400 µg/mL (≈ 552 µM) | 50 µg/mL (≈ 69 µM) | 200 µg/mL (≈ 276 µM) | 200 µg/mL (≈ 276 µM) | 
11 | C[C@@H]1CC[C@@]2(OC1)O[C@H]1C[C@H]3[C@@H]4C[C@H](O[C@@H]5O[C@H](C)[C@@H](O)[C@H](O)[C@H]5O)[C@H]5C[C@@H](O)CC[C@]5(C)[C@H]4CC[C@]3(C)[C@H]1[C@@H]2C | > 400 µg/mL | 50 µg/mL (≈ 86.4 µM) | 25 µg/mL (≈ 43.2 µM) | 200 µg/mL (≈ 346 µM) | 

Source: ChEMBL document CHEMBL1151223, “Antimycotic spirostanol saponins from Solanum hispidum leaves and their structure-activity relationships” (2004)
